# Measured values gathered from unrelated publications.
# Lines come from different studies, so protocols differ.
# Observed: microbial growth
SMILES,organism,test,system,conditions,MIC
CCCCCCC/C=C/C(=O)N1C(=O)/C(=C(\O)c2ccc(OCOCCOC)cc2)C(=O)C1CC(C)C (stereo not shown),Proteus vulgaris,,ATCC33420,,> 200 µg/mL
OC(Cn1cncn1)(Cn1cncn1)c1ccc(F)cc1F,Cryptococcus neoformans,broth dilution,ATCC208821,24 h,8 µg/mL
O=C(O)c1cn(C2CC2)c2cc(N3CCNCC3)c(F)cc2c1=O,Proteus vulgaris,,DSM2140,,≤ 0.03 µg/mL
CCCCCCC/C=C/C(=O)N1CC(=O)/C(=C(\C)O)C1=O,Proteus vulgaris,,ATCC33420,,> 200 µg/mL
CN1CCN(CC(O)(Cn2cncn2)c2ccc(F)cc2F)CC1 (stereo not shown),Nakaseomyces glabratus,broth dilution,ATCC2001,48 h,31.3 µg/mL
CCCCCCC/C=C/C(=O)N1C(=O)/C(=C(/C)O)C(=O)C1CCC(=O)O (stereo not shown),Proteus vulgaris,,ATCC33420,,> 200 µg/mL
CCCCCCCCCCCCCCS(=O)(=O)C[C@@H]1O[C@@H](O[C@@H]2[C@@H](O)[C@H](O[C@@H]3O[C@@H](CN)[C@H](O)[C@@H](O)[C@@H]3N)[C@@H](N)C[C@H]2N)[C@@H](O)[C@H](N)[C@H]1O,Listeria monocytogenes,,ATCC19115,,2 to 4 µg/mL
C/C(=C\c1ccc(O)cc1)C(=O)Nc1ccc(C(=O)N[C@@H](CC(N)=O)C(=O)Nc2ccc(C(=O)Nc3ccc(C(=O)Nc4ccc(C(=O)O)cc4)c(O)c3OC(C)C)cc2)cc1,Proteus vulgaris,,DSM2140,,0.125 µg/mL
CCCCC(=O)N1C(=O)/C(=C(/C)O)C(=O)C1CC(C)C (stereo not shown),Proteus vulgaris,,ATCC33420,,> 200 µg/mL
CC(C)Oc1c(NC(=O)c2ccc(NC(=O)[C@H](CC(N)=O)NC(=O)c3ccc(NC(=O)c4ccc(C#N)s4)cc3)cc2)ccc(C(=O)Nc2ccc(C(=O)O)cc2)c1O,Proteus vulgaris,,DSM2140,,0.06 µg/mL
O=C(Cc1cc(O)c(O)c(O)c1)NCCCCCCCC[P+](c1ccccc1)(c1ccccc1)c1ccccc1.[Br-],Cryptococcus neoformans,broth dilution,ATCC208821,24 h,> 32 µg/mL
CNC(=O)c1cc(Oc2ccc(NC(=O)Nc3ccc(Cl)c(C(F)(F)F)c3)cc2)ccn1,Listeria monocytogenes,,,,3 µM
C/C(=C\c1ccc(C#N)cc1)C(=O)Nc1ccc(C(=O)N[C@@H](CC(N)=O)C(=O)Nc2ccc(C(=O)Nc3ccc(C(=O)Nc4ccc(C(=O)O)cc4)c(O)c3OC(C)C)cc2)cc1,Proteus vulgaris,,DSM2140,,≤ 0.03 µg/mL
O=C(CCCCCCCCCC[P+](c1ccccc1)(c1ccccc1)c1ccccc1)Nc1cc(O)c(O)c(O)c1.[Br-],Cryptococcus neoformans,broth dilution,ATCC208821,24 h,4 µg/mL
CC(C)Oc1c(-n2cc(-c3ccc(NC(=O)C(CC(N)=O)NC(=O)c4ccc(NC(=O)c5ccc(C#N)cc5)cc4)cc3)nn2)ccc(C(=O)Nc2ccc(C(=O)O)cc2)c1O (stereo not shown),Proteus vulgaris,,DSM2140,,2 µg/mL
CCCCCCCCCCCCCCSC[C@@H]1O[C@@H](O[C@@H]2[C@@H](O)[C@H](O[C@@H]3O[C@@H](CN)[C@H](O)[C@@H](O)[C@@H]3N)[C@@H](N)C[C@H]2N)[C@@H](O)[C@H](N)[C@H]1O,Listeria monocytogenes,,ATCC19115,,0.5 to 1 µg/mL
